# Experimental data: ChEMBL document CHEMBL4184226, “Design and synthesis of novel senkyunolide analogues as neuroprotective agents” (2018)
# Active and inactive are the calls of the source. The rule behind the calls is not given here.
# What was measured:
# Format in all cases: functional, cell-based
# [1] = test system: HT-22; assay: Neuroprotective activity against oxygen glucose deprivation-induced cell death in mouse HT22 cells assessed as increase cell survival at 6.25 to 100 uM by MTT assay
# In short: (§1)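 Mouse hippocampal HT-22 cells were split into blank control, OGD model and treated groups. Treated cells were exposed to oxygen glucose deprivation with test compound at 5 concentrations. The reference compound was dosed at 10 times the test-compound level. Viability was read by MTT and compared against the control and model groups. Each assay was run in triplicate.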
# [2] = test system: HT-22; assay: Neuroprotective activity against H2O2-induced oxidative stress-mediated cell death in mouse HT22 cells assessed as compound level causing increase cell survival at 1 to 100 uM by MTT assay
# [3] = test system: HT-22; assay: Neuroprotective activity against oxygen glucose deprivation-induced cell death in mouse HT22 cells assessed as increase cell survival at 100 uM by MTT assay; in short: as §1
SMILES,Activity [1],Activity [2],Activity [3]
CCC/C=C1/C(=O)Oc2ccccc21,Dose-dependent effect,,
CCC/C=C1/Oc2c(ccc(OC)c2OC)C1=O,Dose-dependent effect,,
CCC/C=C1/Oc2ccc(OC(=O)CCC(=O)OCCCOc3no[n+]([O-])c3S(=O)(=O)c3ccccc3)cc2C1=O,Dose-dependent effect,Active,Active
CCC/C=C1/Oc2cc(OC)ccc2C1=O,Dose-dependent effect,Active,
CCC/C=C1/C(=O)Oc2cc(OC)ccc21,Dose-dependent effect,,
CCCCC1Oc2c(ccc(OC)c2OC)C1=O (stereo unspecified),Dose-dependent effect,,
CCC/C=C1/C(=O)Oc2ccc(OC)cc21,Dose-dependent effect,,
CCC/C=C1/Oc2ccccc2C1=O,Dose-dependent effect,,
CCC/C=C1/Oc2ccc(OC(=O)CCC(=O)OC/C=C/COc3no[n+]([O-])c3S(=O)(=O)c3ccccc3)cc2C1=O,Dose-dependent effect,,
CCC/C=C1/Oc2ccc(OC(=O)CCC(=O)OCCCCOc3no[n+]([O-])c3S(=O)(=O)c3ccccc3)cc2C1=O,Dose-dependent effect,Active,
CCC/C=C1/Oc2ccc(OC(=O)CCC(=O)OC(C)CCOc3no[n+]([O-])c3S(=O)(=O)c3ccccc3)cc2C1=O (stereo unspecified),Dose-dependent effect,,
CCCCC1Oc2cc(OC)ccc2C1=O (stereo unspecified),Dose-dependent effect,,
